In ChEMBL document CHEMBL1157852, “Modulation of doxorubicin activity in cancer cells by conjugation with fatty acyl and terpenyl hydrazones” (Eur J Med Chem, 2010):
Activity calls are given as the source filed them. The calls are words filed in the database; no cut-off is given here.

Legend:
[1] = system: Nucleic Acid; test: Binding affinity to Escherichia coli pBR322 DNA assessed as effect on DNA electrophoretic mobility at 5 to 25 uM after 24 hrs; type: nucleic-acid assay
How it was run: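 pBR322 plasmid DNA from a TE stock incubated with compound at 0, 5, 10 and 25 µM, in the dark at 37 °C for 24 h. Samples run on 1% agarose gel in 0.5× TBE for 4 h at 66 V. Read-out: shifts in mobility of the open circular and covalently closed circular forms.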

[2] = Cytotoxicity against human 518A2 cells after 24 hrs by MTT assay; type: functional, cell-based; settings: 518A2, 24 h
How it was run: (§1)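 MTT assay. Cells seeded and cultured 24 h, then exposed to compound for 24, 48 or 72 h. MTT added to a final 0.05% (HL-60, 518A2) or 0.1% (KB-V1, MCF-7) for 2 h. Formazan dissolved in 10% SDS/DMSO with 0.6% acetic acid; absorbance read at 570 nm against 630 nm background. Viability taken relative to untreated controls (100%). IC50 from concentration-response curves, mean ± SD of four independent experiments.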

[3] = Cytotoxicity against human 518A2 cells after 72 hrs by MTT assay; type: functional, cell-based; settings: 518A2, 72 h; how it was run: as §1
[4] = system: HL-60; test: Cytotoxicity against human HL60 cells after 24 hrs by MTT assay; type: functional, cell-based; settings: HL-60, 24 h; how it was run: as §1
[5] = system: HL-60; test: Cytotoxicity against human HL60 cells after 48 hrs by MTT assay; type: functional, cell-based; settings: HL-60, 48 h; how it was run: as §1
[6] = system: HL-60; test: Cytotoxicity against human HL60 cells after 72 hrs by MTT assay; type: functional, cell-based; settings: HL-60, 72 h; how it was run: as §1
[7] = system: MCF7; test: Cytotoxicity against human topotecan-resistant MCF7 cells after 24 hrs by MTT assay; type: functional, cell-based; settings: MCF7, 24 h; how it was run: as §1
[8] = system: MCF7; test: Cytotoxicity against human topotecan-resistant MCF7 cells after 48 hrs by MTT assay; type: functional, cell-based; settings: MCF7, 48 h; how it was run: as §1
[9] = Cytotoxicity against human vinblastine-resistant KBV1 cells after 72 hrs by MTT assay in presence of 24 mM ABC transporter inhibitor verapamil hydrochloride; type: functional, cell-based; settings: KB-V1, 72 h, in the assay text read “24 uM” for “24 mM”
How it was run: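 MTT viability assay on P-gp-overexpressing KB-V1/Vbl cells with 24 µM verapamil hydrochloride added before the compound; 72 h exposure. Formazan read at 570/630 nm relative to untreated controls. IC50 from concentration-response curves, mean ± SD of four independent experiments.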

[10] = system: MCF7; test: Cytotoxicity against human topotecan-resistant MCF7 cells after 72 hrs by MTT assay in presence of […] BCRP inhibitor fumitremorgin C; type: functional, cell-based; settings: MCF7, 72 h
How it was run: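 MCF-7/Topo cells grown in E-MEM with 2.2 g/L NaHCO₃, 110 mg/L sodium pyruvate and 5% FCS. Cells were seeded, cultured 24 h, given fumitremorgin C, then exposed to compound for 72 h. MTT was added (final 0.1%) for 2 h, medium discarded, and formazan dissolved in 10% SDS/DMSO with 0.6% acetic acid. A570 (630 background) read versus untreated controls; IC50 from concentration-response curves; four independent experiments, mean ± SD.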

[11] = Cytotoxicity against human doxorubicin-resistant KBV1 cells by MTT assay; type: functional, KB-V1
[12] = Ratio of compound IC50 to doxorubicin IC50 for human doxorubicin-resistant KBV1 cells; type: functional
[13] = system: HL-60; test: Induction of apoptosis in human HL60 cells assessed as increase of caspase 3 activity at 5 uM after 4 hrs by luminometric assay; type: functional, cell-based
How it was run: (§2)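 HL-60 and 518A2 cells treated with 5 µM compound and sampled at intervals from 1 to 24 h. Lysed in 50 mM Tris-HCl pH 7.4, 150 mM NaCl, 1% Triton X-100 with protease inhibitors for 15 min at 4 °C, spun at 800 g. Protein measured by Bradford. Caspase-3/7, -8 and -9 activities read with luminogenic peptide substrates; reported as relative luminescence.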

[14] = system: HL-60; test: Induction of apoptosis in human HL60 cells assessed as increase of caspase 8 activity at 5 uM after 4 to 24 hrs by luminometric assay; type: functional, cell-based; how it was run: as §2
[15] = system: 518A2; test: Induction of apoptosis in human 518A2 cells assessed as increase of caspase 8 activity at 5 uM measured up to 12 hrs by luminometric assay; type: functional, cell-based; how it was run: as §2
[16] = system: 518A2; test: Induction of apoptosis in human 518A2 cells assessed as increase of caspase 3 activity at 5 uM measured up to 12 hrs by luminometric assay; type: functional, cell-based; how it was run: as §2
[17] = system: 518A2; test: Induction of apoptosis in human 518A2 cells assessed as increase of caspase 9 activity at 5 uM after 8 to 12 hrs by luminometric assay; type: functional, cell-based; how it was run: as §2
[18] = system: HL-60; test: Induction of apoptosis in human HL60 cells assessed as increase of ratio of Bax to Bcl-2 mRNA expression at 5 uM after 6 to 18 hrs by RT-PCR analysis; type: functional, cell-based
How it was run: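 Real-time PCR of bax and bcl-2 mRNA in HL-60 cells after 6 h and 18 h exposure to test compound. Each gene was normalised to GAPDH, and the bax/bcl-2 expression ratio was reported.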

[19] = system: 518A2; test: Induction of apoptosis in human 518A2 cells assessed as increase of ratio of Bax to Bcl-2 mRNA expression at 5 uM after 6 to 18 hrs by RT-PCR analysis; type: functional, cell-based
How it was run: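 518A2 cells exposed to 5 µM compound for 6 h or 18 h. bax and bcl-2 mRNA quantified by real-time PCR, normalised to GAPDH, and expressed as the bax/bcl-2 ratio.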

[20] = system: 518A2; test: Induction of apoptosis in human 518A2 cells assessed as appearance of intact mitochondria in cytosol at 5 uM after 18 hrs using JC1 dye relative to control; type: functional
How it was run: (§3)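 Mitochondrial membrane potential measured with JC-1. Cells exposed to 5 µM compound for 6 or 18 h, pelleted at 400 g, stained with 0.2× JC-1 at 37 °C for 15 min (HL-60) or 35 min (518A2), washed and resuspended in PBS. Red fluorescence (ex 585/em 590 nm) and green (ex 510/em 527 nm) read; red/green ratio relative to untreated controls (100%). Mean ± SD, four independent experiments.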

[21] = system: HL-60; test: Induction of apoptosis in human HL60 cells assessed as appearance of intact mitochondria in cytosol at 5 uM after 6 hrs using JC1 dye relative to control; type: functional; how it was run: as §3
[22] = system: HL-60; test: Induction of apoptosis in human HL60 cells assessed as appearance of intact mitochondria in cytosol at 5 uM after 18 hrs using JC1 dye relative to control; type: functional; how it was run: as §3
[23] = Cytotoxicity against human 518A2 cells assessed as increase in ROS production at 5 uM after 24 hrs by NBT reduction assay relative to control; type: functional
How it was run: (§4)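 NBT assay. HL-60 cells (0.5×10⁶/mL) or trypsinised 518A2 cells (5×10⁴/mL) pre-incubated 24 h at 37 °C, then given compound at a final 5 µM for 24 or 72 h. Medium removed; cells incubated with 0.1% NBT for 1 h (HL-60) or 4 h (518A2). Diformazan dissolved in 2 M KOH/DMSO; A630 read against 405 nm. Given as % of untreated controls; double quadruplicates.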

[24] = Cytotoxicity against human 518A2 cells assessed as increase in ROS production at 5 uM after 72 hrs by NBT reduction assay relative to control; type: functional; how it was run: as §4
[25] = system: HL-60; test: Cytotoxicity against human HL60 cells assessed as increase in ROS production at 5 uM after 24 hrs by NBT reduction assay relative to control; type: functional; how it was run: as §4

COc1cccc2c1C(=O)c1c(O)c3c(c(O)c1C2=O)C[C@@](O)(/C(CO)=N/NC(=O)CCCCCCCCCCC(=O)O[C@@H]1C[C@H](C)CC[C@H]1C(C)C)C[C@@H]3O[C@H]1C[C@H](N)[C@H](O)[C@H](C)O1.Cl
Activity [1]: Active
IC50 [2]: 230 nM
IC50 [3]: 60 nM
IC50 [4]: 300 nM
IC50 [5]: 250 nM
IC50 [6]: 110 nM
IC50 [7]: 7100 nM
IC50 [8]: 2600 nM
IC50 [9]: 670 nM
IC50 [10]: 90 nM
Activity [11]: 200 nM
Ratio IC50 [12]: 1.6
Activity [13]: Active
Activity [14]: Active
Activity [15]: inactive
Activity [16]: inactive
Activity [17]: Active
Activity [18]: Active
Activity [19]: Active
Activity [20]: 71%
Activity [21]: 90%
Activity [22]: 23%
Activity [23]: 3.3%
Activity [24]: 38.3%
Activity [25]: 3.8%
